Laboratory results as given in ChEMBL document CHEMBL5523688, “Selective targeting of human TET1 by cyclic peptide inhibitors: Insights from biochemical profiling” (Bioorg Med Chem, 2024).

How the values were obtained:
[1] = biological target: T1, Methylcytosine dioxygenase TET2 (Homo sapiens, UniProt Q6N021); test: (§1) Inhibition of N-terminal His-tagged recombinant human TET2 catalytic domain LCIdel mutant (D1129 to G1936 residues with Y1481 to N1843 replaced by 3 x GGGGS linker) expressed in Escherichia coli BL21 (DE3) using 5-methylcytosine as substrate preincubated for 10 mins followed by substrate and DNA-cofactor addition measured after 10 mins by Alphascreen assay
[2] = system: Methylcytosine dioxygenase TET2 (Homo sapiens), Q6N021 [UNDEFINED MUTATION]; details: time 20.0 min
[3] = biological target: Methylcytosine dioxygenase TET1 (Mus musculus, UniProt Q3URK3); test: Inhibition of recombinant mouse TET1 catalytic domain (E1367 to V2039 residues) expressed in baculovirus expression system using 5-methylcytosine as substrate preincubated for 10 mins followed by substrate and DNA-cofactor addition measured after 9 mins by Alphascreen assay
Sequence of Methylcytosine dioxygenase TET1 (Mus musculus, UniProt Q3URK3) (Q3URK3 whole entry, the tested form may be a part): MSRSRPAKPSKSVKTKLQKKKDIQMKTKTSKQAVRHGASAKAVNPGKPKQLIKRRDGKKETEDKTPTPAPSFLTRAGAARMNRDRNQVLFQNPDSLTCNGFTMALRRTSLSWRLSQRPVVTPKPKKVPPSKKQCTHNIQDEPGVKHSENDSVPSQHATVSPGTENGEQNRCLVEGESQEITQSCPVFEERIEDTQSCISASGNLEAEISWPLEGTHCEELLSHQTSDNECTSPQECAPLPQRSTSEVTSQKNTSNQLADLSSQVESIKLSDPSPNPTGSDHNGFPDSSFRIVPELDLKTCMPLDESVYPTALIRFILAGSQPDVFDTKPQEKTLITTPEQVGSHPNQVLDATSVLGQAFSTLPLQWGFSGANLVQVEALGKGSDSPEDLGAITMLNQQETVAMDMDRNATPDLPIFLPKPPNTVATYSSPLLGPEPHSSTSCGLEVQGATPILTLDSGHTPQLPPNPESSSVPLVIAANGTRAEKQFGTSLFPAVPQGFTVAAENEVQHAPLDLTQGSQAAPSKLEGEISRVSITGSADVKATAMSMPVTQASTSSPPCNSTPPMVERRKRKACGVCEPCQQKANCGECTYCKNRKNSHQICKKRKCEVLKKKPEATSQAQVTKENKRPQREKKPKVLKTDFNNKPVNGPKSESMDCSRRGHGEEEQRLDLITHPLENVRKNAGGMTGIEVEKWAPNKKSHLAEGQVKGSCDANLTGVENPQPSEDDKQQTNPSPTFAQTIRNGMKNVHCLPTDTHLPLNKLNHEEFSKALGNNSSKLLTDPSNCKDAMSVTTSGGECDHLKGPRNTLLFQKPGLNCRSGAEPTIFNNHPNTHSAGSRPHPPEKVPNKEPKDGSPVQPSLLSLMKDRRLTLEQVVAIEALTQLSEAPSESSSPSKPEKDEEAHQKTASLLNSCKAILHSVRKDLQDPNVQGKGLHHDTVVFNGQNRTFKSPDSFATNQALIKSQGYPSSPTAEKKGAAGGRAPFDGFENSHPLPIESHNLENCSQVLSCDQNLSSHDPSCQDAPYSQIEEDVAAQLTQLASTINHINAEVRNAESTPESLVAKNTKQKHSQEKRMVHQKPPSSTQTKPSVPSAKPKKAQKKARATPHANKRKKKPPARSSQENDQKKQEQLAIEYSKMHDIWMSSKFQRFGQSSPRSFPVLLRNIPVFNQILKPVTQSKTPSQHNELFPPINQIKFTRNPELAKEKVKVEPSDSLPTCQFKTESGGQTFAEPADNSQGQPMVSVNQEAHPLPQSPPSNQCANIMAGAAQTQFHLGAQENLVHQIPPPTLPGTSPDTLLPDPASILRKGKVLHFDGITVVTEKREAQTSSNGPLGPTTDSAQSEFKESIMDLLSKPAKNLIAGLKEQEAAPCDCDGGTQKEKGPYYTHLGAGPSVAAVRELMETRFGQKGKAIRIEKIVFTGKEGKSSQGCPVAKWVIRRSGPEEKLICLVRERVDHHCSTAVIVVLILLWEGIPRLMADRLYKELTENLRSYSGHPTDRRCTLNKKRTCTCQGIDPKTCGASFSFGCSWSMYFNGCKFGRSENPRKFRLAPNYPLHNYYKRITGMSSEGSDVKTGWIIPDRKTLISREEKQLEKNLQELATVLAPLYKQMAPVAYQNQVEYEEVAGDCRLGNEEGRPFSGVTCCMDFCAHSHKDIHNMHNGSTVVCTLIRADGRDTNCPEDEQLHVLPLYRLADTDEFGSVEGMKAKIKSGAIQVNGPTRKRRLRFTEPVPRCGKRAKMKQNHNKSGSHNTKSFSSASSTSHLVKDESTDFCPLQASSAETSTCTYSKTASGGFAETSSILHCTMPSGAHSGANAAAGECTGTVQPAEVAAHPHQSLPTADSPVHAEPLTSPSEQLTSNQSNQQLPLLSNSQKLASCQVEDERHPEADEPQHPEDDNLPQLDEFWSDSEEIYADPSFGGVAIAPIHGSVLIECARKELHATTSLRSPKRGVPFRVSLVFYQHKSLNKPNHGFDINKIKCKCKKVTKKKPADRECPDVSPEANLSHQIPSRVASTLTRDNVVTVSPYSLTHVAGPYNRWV
In short: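 Murine Tet1 catalytic domain (E1367–V2039, High Five baculovirus) at 2 nM was preincubated 10 min with inhibitor (1% DMSO) in HEPES 50 mM pH 7.3, NaCl 150 mM, BSA 0.1%, Tween-20 0.01%. Ascorbate 200 µM, Fe(II) 20 µM, 2OG 20 µM and 5mC ssDNA 10 nM were added; reaction ran 9 min, then EDTA-quenched. AlphaScreen anti-5hmC detection by luminescence.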

[4] = biological target: T1, Methylcytosine dioxygenase TET2; test: as §1, with “after 12” for “after 10”, “by SPE-MS analysis” for “by Alphascreen assay”
[5] = biological target: Methylcytosine dioxygenase TET1 (Homo sapiens, UniProt Q8NFU7); test: Inhibition of N-terminal 3xFlag-tagged recombinant human TET1 catalytic domain (E1418 to V2136 residues) expressed in baculovirus infected Sf9 cells using 5-methylcytosine as substrate preincubated for 10 mins followed by substrate and DNA-cofactor addition measured after 30 mins by Alphascreen assay; details: read-out: pIC50 (converted)
In short: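 TET1 catalytic domain (E1418–V2136, Sf9 baculovirus) at 2 nM was preincubated 10 min with inhibitor (1% DMSO) in HEPES 50 mM pH 7.3, 150 mM NaCl, 0.1% BSA, 0.01% Tween-20. Reaction was started with ascorbate 200 µM, Fe(II) 20 µM, 2OG 20 µM and 5mC ssDNA 10 nM, run 30 min, then EDTA-quenched. Anti-5hmC antibody with AlphaScreen beads, 45–60 min, luminescence read. Three independent replicates.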

[6] = biological target: Methylcytosine dioxygenase TET3 (Homo sapiens, UniProt O43151); test: Inhibition of recombinant human TET3 catalytic domain (E824 to I1795 residues) expressed in baculovirus infected Sf9 cells using 5-methylcytosine as substrate preincubated for 10 mins followed by substrate and DNA-cofactor addition measured after 10 mins by Alphascreen assay; details: read-out: pIC50 (converted)
Sequence of Methylcytosine dioxygenase TET3 (O43151 whole entry, the tested form may be a part): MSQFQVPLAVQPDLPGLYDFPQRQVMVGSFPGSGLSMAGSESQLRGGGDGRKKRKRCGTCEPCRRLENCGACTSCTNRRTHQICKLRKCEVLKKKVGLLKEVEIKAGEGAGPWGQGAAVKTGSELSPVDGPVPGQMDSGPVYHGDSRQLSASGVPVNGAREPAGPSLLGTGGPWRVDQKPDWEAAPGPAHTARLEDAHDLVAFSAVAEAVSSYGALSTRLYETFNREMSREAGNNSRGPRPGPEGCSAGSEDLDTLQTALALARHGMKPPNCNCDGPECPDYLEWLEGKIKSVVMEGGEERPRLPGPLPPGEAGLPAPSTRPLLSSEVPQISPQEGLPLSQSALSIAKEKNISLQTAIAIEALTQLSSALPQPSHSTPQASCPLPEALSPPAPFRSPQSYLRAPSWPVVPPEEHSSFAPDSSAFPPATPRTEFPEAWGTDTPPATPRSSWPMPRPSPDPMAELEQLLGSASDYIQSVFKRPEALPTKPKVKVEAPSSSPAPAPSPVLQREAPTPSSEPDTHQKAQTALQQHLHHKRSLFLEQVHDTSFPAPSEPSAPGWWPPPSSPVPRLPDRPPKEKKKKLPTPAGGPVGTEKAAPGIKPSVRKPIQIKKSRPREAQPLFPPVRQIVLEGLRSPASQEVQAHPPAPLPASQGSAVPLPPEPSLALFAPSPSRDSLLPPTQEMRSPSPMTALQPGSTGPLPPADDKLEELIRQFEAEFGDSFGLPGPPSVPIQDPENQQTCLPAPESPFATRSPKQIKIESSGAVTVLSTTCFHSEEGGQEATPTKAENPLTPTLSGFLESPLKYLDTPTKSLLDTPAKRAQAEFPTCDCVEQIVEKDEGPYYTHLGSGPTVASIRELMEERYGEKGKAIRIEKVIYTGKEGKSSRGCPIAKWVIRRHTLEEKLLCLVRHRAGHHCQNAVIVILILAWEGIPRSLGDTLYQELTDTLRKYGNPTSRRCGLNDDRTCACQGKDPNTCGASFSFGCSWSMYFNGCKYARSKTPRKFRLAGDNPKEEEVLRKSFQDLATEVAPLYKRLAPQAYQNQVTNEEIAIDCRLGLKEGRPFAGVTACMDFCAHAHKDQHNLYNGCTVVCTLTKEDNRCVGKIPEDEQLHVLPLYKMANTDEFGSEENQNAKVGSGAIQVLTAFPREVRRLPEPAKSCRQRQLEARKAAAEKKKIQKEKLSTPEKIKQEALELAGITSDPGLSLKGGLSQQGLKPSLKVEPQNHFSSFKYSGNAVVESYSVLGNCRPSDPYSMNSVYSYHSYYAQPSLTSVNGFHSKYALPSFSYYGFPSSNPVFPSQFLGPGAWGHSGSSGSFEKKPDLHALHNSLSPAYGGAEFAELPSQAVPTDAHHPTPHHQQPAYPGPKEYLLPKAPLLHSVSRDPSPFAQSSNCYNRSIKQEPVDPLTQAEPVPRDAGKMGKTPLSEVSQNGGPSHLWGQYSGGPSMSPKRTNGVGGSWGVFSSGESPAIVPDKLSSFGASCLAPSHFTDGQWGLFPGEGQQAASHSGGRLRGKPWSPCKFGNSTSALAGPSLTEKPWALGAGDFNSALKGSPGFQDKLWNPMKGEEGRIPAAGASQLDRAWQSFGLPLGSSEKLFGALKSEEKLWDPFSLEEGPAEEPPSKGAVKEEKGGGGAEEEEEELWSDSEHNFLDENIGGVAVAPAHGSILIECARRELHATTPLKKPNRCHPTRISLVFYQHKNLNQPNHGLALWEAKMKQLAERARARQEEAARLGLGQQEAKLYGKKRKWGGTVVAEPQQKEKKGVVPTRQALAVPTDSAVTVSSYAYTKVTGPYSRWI

Row | deltapIC50 [2] | IC50 [3] [µM] | IC50 [5] [µM] | IC50 [6] [µM] | SMILES | pIC50 [1] | pIC50 [4]
1 | 0.02 | 3.39 | 1.15 | 2.4 | CC[C@H](C)[C@@H]1NC(=O)[C@H](CCCNC(=N)N)NC(=O)[C@@H](Cc2ccc(O)cc2)NC(=O)CSC[C@@H](C(N)=O)NC(=O)[C@H](Cc2ccc(O)cc2)NC(=O)[C@H](C(C)C)NC(=O)[C@H](CC(N)=O)NC(=O)[C@H](Cc2c[nH]c3ccccc23)NC(=O)[C@H](Cc2c[nH]c3ccccc23)NC(=O)[C@H]([C@@H](C)O)NC(=O)[C@H](Cc2ccc(O)cc2)NC(=O)[C@H](Cc2ccccc2)NC(=O)[C@H](CC(C)C)NC(=O)[C@H](Cc2ccc(O)cc2)NC1=O | 5.59 | 5.61
2 | -0.43 | 1.1 | 0.24 | 1.02 | CC[C@H](C)[C@@H]1NC(=O)[C@H](Cc2ccccc2)NC(=O)[C@H](Cc2ccc(O)cc2)NC(=O)[C@H](CC(C)C)NC(=O)[C@H](CCCNC(=N)N)NC(=O)[C@H](C)NC(=O)[C@H](Cc2c[nH]c3ccccc23)NC(=O)[C@H](Cc2c[nH]c3ccccc23)NC(=O)[C@@H]2CCCN2C(=O)[C@H](C(C)C)NC(=O)[C@H](Cc2ccc(O)cc2)NC(=O)[C@@H](Cc2ccccc2)NC(=O)[C@H](CCCCN)NC(=O)[C@@H](Cc2ccc(O)cc2)NC(=O)CSC[C@H](C(N)=O)NC(=O)CNC1=O | 5.95 | 5.52
3 | -0.01 | 4.07 | 0.794 | 2.69 | CC[C@H](C)[C@@H]1NC(=O)[C@H](CCC(N)=O)NC(=O)[C@H](Cc2ccc(O)cc2)NC(=O)[C@H](Cc2ccc(O)cc2)NC(=O)[C@H]([C@@H](C)O)NC(=O)[C@H](CCCCN)NC(=O)[C@H](C(C)C)NC(=O)[C@H](CCCNC(=N)N)NC(=O)[C@H](Cc2ccc(O)cc2)NC(=O)[C@@H](Cc2ccc(O)cc2)NC(=O)CSC[C@@H](C(N)=O)NC(=O)[C@H](CO)NC(=O)[C@H](CC(C)C)NC(=O)[C@H](Cc2ccc(O)cc2)NC(=O)[C@H](C(C)C)NC(=O)[C@H](Cc2ccc(O)cc2)NC(=O)[C@H]([C@@H](C)O)NC1=O | 5.52 | 5.51
4 |  |  | 70.8 | 30.9 | CC[C@H](C)[C@H](NC(=O)[C@H](CC(C)C)NC(=O)[C@@H](Cc1ccc(O)cc1)NC(C)=O)C(=O)N[C@@H](Cc1ccc(O)cc1)C(=O)N[C@@H](C)C(=O)N[C@@H](Cc1ccc(O)cc1)C(=O)N[C@@H](Cc1ccc(O)cc1)C(=O)N[C@H](C(=O)N[C@@H](Cc1c[nH]c2ccccc12)C(=O)N[C@@H](Cc1c[nH]c2ccccc12)C(=O)N[C@@H](CCC(=O)O)C(=O)N[C@@H](Cc1cnc[nH]1)C(=O)N[C@@H](CO)C(=O)N[C@@H](CS)C(N)=O)[C@@H](C)O | < 4 | 
5 | 1.49 | 55 | 1.86 | 46.8 | CC(C)[C@@H]1NC(=O)[C@@H]2CCCN2C(=O)[C@H](C)NC(=O)[C@@H](Cc2ccc(O)cc2)NC(=O)CSC[C@@H](C(N)=O)NC(=O)[C@H](Cc2c[nH]c3ccccc23)NC(=O)[C@H](Cc2c[nH]c3ccccc23)NC(=O)[C@H]([C@@H](C)O)NC(=O)[C@H](Cc2ccc(O)cc2)NC(=O)[C@H](CC(N)=O)NC(=O)[C@H](Cc2c[nH]c3ccccc23)NC(=O)[C@H](Cc2ccc(O)cc2)NC1=O | 4.17 | 5.66
6 | -0.3 | 3.47 | 0.174 | 2.4 | CC(C)C[C@@H]1NC(=O)[C@H](Cc2ccc(O)cc2)NC(=O)[C@H](Cc2c[nH]c3ccccc23)NC(=O)[C@@H](Cc2ccc(O)cc2)NC(=O)CSC[C@@H](C(N)=O)NC(=O)[C@H](Cc2ccccc2)NC(=O)[C@H](Cc2c[nH]c3ccccc23)NC(=O)[C@@H]2CCCN2C(=O)[C@H](C(C)C)NC(=O)[C@H](CCCNC(=N)N)NC(=O)[C@H](Cc2ccc(O)cc2)NC(=O)[C@H](CO)NC(=O)[C@@H]2CCCN2C1=O | 5.49 | 5.19
